The source of these data is ChEMBL document CHEMBL1944598, “First synthesis and anticancer activity of novel naphthoquinone amides” (Eur J Med Chem, 2012).

The test system of test [1] is MCF7. Briefly: Cytotoxicity against human MCF7 cells after 3 days by resazurin microplate assay. The test is classed as functional, cell-based. Conditions: for pIC50: Homo sapiens, MCF7, 72 h, read-out: IC50; for IC50: mcf7. The essentials:
(§1)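 Log-phase cells seeded at 7×10^4 cells/mL (KB) or 9×10^4 cells/mL (MCF-7) onto compounds in 0.5% DMSO. Incubated 3 days at 37 °C, 5% CO₂, then resazurin added for 4 h. Fluorescence read at ex 530/em 590 nm. IC50 by curve fit from 6 two-fold serial dilutions. Doxorubicin positive, 0.5% DMSO negative control. Mean of three replicates ± SD.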

In test [2] the test system is KB. Briefly: Cytotoxicity against human KB cells after 3 days by resazurin microplate assay. The test is classed as functional, cell-based. The conditions noted are these: for pIC50: Homo sapiens, KB, 72 h, read-out: IC50. The essentials: as §1
Background: Alamar Blue is a resazurin reagent that responds to reducing activity.

Test [3] deals with NCI-H187. Briefly: Cytotoxicity against human NCI-H187 cells after 5 days by resazurin microplate assay. The conditions noted are these: NCI-H187, 120 h. The test is classed as functional, cell-based. The essentials:
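Log-phase NCI-H187 cells diluted to 9×10^4 cells/mL and seeded onto compounds in 0.5% DMSO. After 5 days at 37 °C, 5% CO₂, resazurin added for 4 h. Fluorescence read at ex 530/em 590 nm. IC50 fitted from 6 two-fold serial dilutions. Doxorubicin and 0.5% DMSO controls. Mean of three replicates ± SD.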

The subject of test [4] is Vero. Briefly: Cytotoxicity against african green monkey Vero cells expressing GFP after 4 days by fluorescence assay. The test is classed as cell-based. Conditions: Chlorocebus sabaeus, 96 h. The essentials: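 Vero (African green monkey kidney) cells stably transfected with pEGFP-N1, kept in MEM with 10% heat-inactivated FBS, 2 mM L-glutamine, 1 mM pyruvate, geneticin. Cells seeded at 3.3 × 10⁴ cells/mL onto compounds diluted in 0.5% DMSO, 4 days at 37 °C, 5% CO₂. Bottom-read fluorescence (ex 485/em 535 nm), day-0 background subtracted. IC50 by curve fit from 6 two-fold dilutions.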

Test [5] concerns the target DNA topoisomerase 2-alpha (Homo sapiens) (UniProt P11388). As to the kind of experiment: Inhibition of human topoisomerase 2alpha-mediated decatenation of kinetoplast DNA at 50 uM after 1 hr using ethidium bromide by agarose gel electrophoresis analysis. The essentials:
(§2)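 Doxorubicin as positive control. Stopped with Sarkosyl loading dye. Run on 1% agarose in 0.5x TBE with ethidium bromide at 50 V, imaged under UV. Decatenated and linearized kDNA used as markers.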

The target is the same in test [6]. As to the kind of experiment: Inhibition of human topoisomerase 2alpha-mediated decatenation of kinetoplast DNA at 10 uM after 1 hr using ethidium bromide by agarose gel electrophoresis analysis relative to doxorubicin. An outline of the steps:
as §2

Test [7] shares this target. Briefly: Inhibition of human topoisomerase 2alpha-mediated decatenation of kinetoplast DNA at 20 uM after 1 hr using ethidium bromide by agarose gel electrophoresis analysis. An outline of the steps: as §2

The structures appear in SMILES notation. pIC50: −log10 of the molar value. Active and inactive are the calls of the source. The calls are words filed in the database; no cut-off is given here.

Chain of DNA topoisomerase 2-alpha (Homo sapiens) (P11388 whole entry): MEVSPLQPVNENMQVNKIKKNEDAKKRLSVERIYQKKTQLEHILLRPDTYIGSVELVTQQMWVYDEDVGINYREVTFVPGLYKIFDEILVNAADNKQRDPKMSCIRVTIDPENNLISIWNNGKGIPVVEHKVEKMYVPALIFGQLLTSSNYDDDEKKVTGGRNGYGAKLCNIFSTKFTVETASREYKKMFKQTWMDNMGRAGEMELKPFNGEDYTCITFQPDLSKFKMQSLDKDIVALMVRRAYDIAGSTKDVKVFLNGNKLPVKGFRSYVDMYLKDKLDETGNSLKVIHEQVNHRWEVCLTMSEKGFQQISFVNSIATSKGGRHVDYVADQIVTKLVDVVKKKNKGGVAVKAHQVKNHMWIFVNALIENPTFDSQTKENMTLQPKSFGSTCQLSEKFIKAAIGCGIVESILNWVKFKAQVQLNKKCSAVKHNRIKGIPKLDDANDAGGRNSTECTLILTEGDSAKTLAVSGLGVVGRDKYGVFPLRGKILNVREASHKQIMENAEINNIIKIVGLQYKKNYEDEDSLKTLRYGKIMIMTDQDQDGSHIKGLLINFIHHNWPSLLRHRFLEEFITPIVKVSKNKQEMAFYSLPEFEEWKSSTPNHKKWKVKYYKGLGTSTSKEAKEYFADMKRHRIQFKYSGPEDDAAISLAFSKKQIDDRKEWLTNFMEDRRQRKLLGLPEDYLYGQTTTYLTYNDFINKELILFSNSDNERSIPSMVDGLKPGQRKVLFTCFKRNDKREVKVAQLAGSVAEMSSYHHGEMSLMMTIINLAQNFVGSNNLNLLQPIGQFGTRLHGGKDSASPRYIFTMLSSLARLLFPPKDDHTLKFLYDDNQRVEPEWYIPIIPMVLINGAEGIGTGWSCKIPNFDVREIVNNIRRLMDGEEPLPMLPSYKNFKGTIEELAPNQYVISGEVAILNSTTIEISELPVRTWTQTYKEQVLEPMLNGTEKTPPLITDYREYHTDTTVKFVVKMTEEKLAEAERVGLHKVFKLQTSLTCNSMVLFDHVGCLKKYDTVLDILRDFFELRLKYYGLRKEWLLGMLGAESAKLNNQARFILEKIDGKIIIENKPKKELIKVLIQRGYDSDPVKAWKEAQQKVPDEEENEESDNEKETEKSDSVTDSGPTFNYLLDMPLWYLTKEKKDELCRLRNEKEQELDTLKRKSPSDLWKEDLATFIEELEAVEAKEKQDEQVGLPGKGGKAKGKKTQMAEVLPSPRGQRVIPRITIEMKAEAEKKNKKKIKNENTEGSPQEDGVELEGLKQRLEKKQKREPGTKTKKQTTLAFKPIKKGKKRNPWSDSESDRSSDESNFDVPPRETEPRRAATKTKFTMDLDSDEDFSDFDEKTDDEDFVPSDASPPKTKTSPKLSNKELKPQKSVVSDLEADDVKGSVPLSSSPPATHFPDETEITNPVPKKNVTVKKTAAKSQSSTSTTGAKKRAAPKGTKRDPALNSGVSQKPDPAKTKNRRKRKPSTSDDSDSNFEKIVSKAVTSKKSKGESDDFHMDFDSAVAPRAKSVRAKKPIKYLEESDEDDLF

For the compound `COC1=C(CC(C)(C)CNC(=O)c2cc(OC)ccc2OC)C(=O)c2ccccc2C1=O`, the pIC50 in test [1] is 4.24; in test [2], 4.46; in test [3], 4.13; in test [4] it was 4.44.

For the compound `COC1=C(CC(C)(C)CNC(=O)c2cc(OC)c3ccccc3c2OC)C(=O)c2ccccc2C1=O`, the IC50 entry in test [1] was “Not Active”. Also, the results for the pIC50 in test [2], in test [3] and in test [4] were 4.38, 4.71 and 4.52, respectively.

Turning to `COC1=C(CC(C)(C)CNC(=O)c2ccccc2)C(=O)c2ccccc2C1=O`, the pIC50 in test [1] was 4.21; in test [2] it was 3.93; in test [3], 4.72; in test [4] it was 4.91.

For `COc1ccc(O)c(C(=O)NCC(C)(C)CC2=C(O)C(=O)c3ccccc3C2=O)c1`, the figures for the pIC50 in test [1], in test [3] and in test [4] were 4.40, 4.83 and 4.51, respectively. For the same compound, the IC50 result in test [2] (kb) was “Not Active”.

For `COc1cc(C(=O)NCC(C)(C)CC2=C(O)C(=O)c3ccccc3C2=O)c(OC)c2ccccc12`, the inhibition result in test [5] is “Active”. Further, in test [1], the IC50 result is on record as “Not Active”. For the same compound, the inhibition entry in test [6] is “inactive”. Also, the results for the negative-log IC50 (pIC50) in test [2], in test [3] and in test [4] were 4.33, 4.70 and 4.75, respectively.

As for `COc1c(C(=O)NCC(C)(C)CC2=C(O)C(=O)c3ccccc3C2=O)ccc2ccccc12`, the negative logarithm of the IC50 (pIC50) is 4.40 in test [1], 4.17 in test [2], 4.43 in test [3] and 4.33 in test [4].

Turning to `COC1=C(CC(C)(C)CNC(=O)c2ccccc2OC)C(=O)c2ccccc2C1=O`, the negative logarithm of the IC50 (pIC50) was 4.15 in test [1], 4.48 in test [2], 4.46 in test [3] and 4.56 in test [4].

Consider `CC(C)(CNC(=O)c1ccccc1O)CC1=C(O)C(=O)c2ccccc2C1=O`, for which, in test [5], the inhibition result is “Active”. Further, the negative logarithm of the IC50 (pIC50) was 4.55 in test [1], 4.35 in test [2], 5.05 in test [3] and 4.49 in test [4]. In addition, the inhibition result in test [6] was “inactive”.

With `COc1ccccc1C(=O)NCC(C)(C)CC1=C(O)C(=O)c2ccccc2C1=O`, the negative logarithm of the IC50 (pIC50) was 3.95 in test [1], 4.58 in test [2], 4.37 in test [3] and 4.51 in test [4].

For `CC(C)(CNC(=O)c1ccccc1)CC1=C(O)C(=O)c2ccccc2C1=O`, the negative logarithm of the IC50 (pIC50) in test [1] is 4.43; in test [2] it was 4.82; in test [3], 4.40; in test [4], 4.30.

With `COC1=C(CC(C)(C)CNC(=O)c2ccc3ccccc3c2OC)C(=O)c2ccccc2C1=O`, the negative logarithm of the IC50 (pIC50) is 4.02 in test [1], 4.19 in test [2], 4.27 in test [3] and 4.22 in test [4].

Turning to `CC(C)(CNC(=O)c1ccc2ccccc2c1)CC1=C(O)C(=O)c2ccccc2C1=O`, the inhibition entry in test [5] was “Active”. Besides, the pIC50 is 4.55 in test [1], 5.05 in test [2], 4.71 in test [3] and 4.33 in test [4]. The inhibition entry in test [6] is “inactive”.

`COc1cc(C(=O)NCC(C)(C)CC2=C(O)C(=O)c3ccccc3C2=O)c(O)c2ccccc12`: the inhibition result in test [5] and in test [7] was “Active” in each case. Also, the pIC50 is 4.45 in test [1], 5.06 in test [2], 4.58 in test [3] and 4.80 in test [4]. The inhibition entry in test [6] was “inactive”.

Consider `COc1ccc(OC)c(C(=O)NCC(C)(C)CC2=C(O)C(=O)c3ccccc3C2=O)c1`, for which the pIC50 was 4.00 in test [1], 4.06 in test [2], 4.39 in test [3] and 4.05 in test [4].

In the case of `COc1cccc2c1C(=O)c1c(O)c3c(c(O)c1C2=O)C[C@@](O)(C(=O)CO)C[C@@H]3O[C@H]1C[C@H](N)[C@H](O)[C@H](C)O1` [DOXORUBICIN], the negative logarithm of the IC50 (pIC50) in test [2] was 6.05; in test [3] it was 6.80; in test [4], 4.54.

Take `COC1=C(CC(C)(C)CNC(=O)c2ccc3ccccc3c2)C(=O)c2ccccc2C1=O`: the negative logarithm of the IC50 (pIC50) in test [1] was 4.28; in test [2], 4.47; in test [3] it was 4.59; in test [4], 4.44.

Take `CC(C)(CNC(=O)c1ccc2ccccc2c1O)CC1=C(O)C(=O)c2ccccc2C1=O`: the inhibition entry in test [5] and in test [7] was “Active” each time. The pIC50 in test [1] is 4.10; in test [2], 4.57; in test [3] it was 4.84; in test [4] it was 4.03. Further, the inhibition result in test [6] was “inactive”.

A word on the pIC50: it is the negative decadic logarithm of the IC50, by convention in mol/L.
